What was measured:
Format in all cases: functional
MDA-MB-468 = assay: Growth inhibition of human MDA-MB-468 cells at 10 uM after 48 hrs by coulter counter method; details: MDA-MB-468, 48 h, read-out: GI
How it was run: (§1)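 Single high-dose NCI 60-cell-line panel screen across nine tumor subpanels. Test solutions (0.2 mL) were added in duplicate to wells holding 1.8 mL of culture at 6 × 10⁴ cells/mL. Controls got PBS and DMSO at identical dilutions. Incubation was 48 h at 37 °C in humidified 5% CO₂. Cells were diluted 10-fold in saline, Coulter-counted and dilution-corrected. Results were expressed as percent growth inhibition versus control.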

M14 = assay: Growth inhibition of human M14 cells at 10 uM after 48 hrs by coulter counter method; details: M14, 48 h, read-out: GI; how it was run: as §1
UACC-62 = assay: Growth inhibition of human UACC62 cells at 10 uM after 48 hrs by coulter counter method; details: UACC-62, 48 h, read-out: GI; how it was run: as §1
NCI-H522 = assay: Growth inhibition of human NCI-H522 cells at 10 uM after 48 hrs by coulter counter method; details: NCI-H522, 48 h, read-out: GI; how it was run: as §1
SF-539 = assay: Growth inhibition of human SF539 cells at 10 uM after 48 hrs by coulter counter method; details: SF-539, 48 h, read-out: GI; how it was run: as §1
NCI-H23 = assay: Growth inhibition of human NCI-H23 cells at 10 uM after 48 hrs by coulter counter method; details: NCI-H23, 48 h, read-out: GI; how it was run: as §1
HOP-92 = assay: Growth inhibition of human HOP92 cells at 10 uM after 48 hrs by coulter counter method; details: HOP-92, 48 h, read-out: GI; how it was run: as §1
MCF7 = assay: Growth inhibition of human MCF7 cells at 10 uM after 48 hrs by coulter counter method; details: MCF7, 48 h, read-out: GI; how it was run: as §1
SNB-75 = assay: Growth inhibition of human SNB75 cells at 10 uM after 48 hrs by coulter counter method; details: SNB-75, 48 h, read-out: GI; how it was run: as §1
CCRF-CEM = assay: Growth inhibition of human CCRF-CEM cells at 10 uM after 48 hrs by coulter counter method; details: read-out: GI; how it was run: as §1
HL-60(TB) = assay: Growth inhibition of human HL-60(TB) cells at 10 uM after 48 hrs by coulter counter method; details: HL-60, 48 h, read-out: GI
How it was run: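 Part of the NCI 60-cell-line single-high-dose panel. Cells were seeded at 6 × 10⁴ cells/mL with test solution in duplicate wells, alongside PBS/DMSO controls at identical dilutions. Plates were held 48 h at 37 °C in a humidified 5% CO₂ incubator. Cells were then diluted 10-fold in saline and counted by Coulter counter, with counts corrected for dilution. Results are percent growth of treated cells, reported as GI %.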

COLO 205 = assay: Growth inhibition of human COLO205 cells at 10 uM after 48 hrs by coulter counter method; details: COLO 205, 48 h, read-out: GI; how it was run: as §1
SK-OV-3 = assay: Growth inhibition of human SKOV3 cells at 10 uM after 48 hrs by coulter counter method; details: SK-OV-3, 48 h, read-out: GI; how it was run: as §1
NCI-H226 = assay: Growth inhibition of human NCI-H226 cells at 10 uM after 48 hrs by coulter counter method; details: NCI-H226, 48 h, read-out: GI; how it was run: as §1
T47D = assay: Growth inhibition of human T47D cells at 10 uM after 48 hrs by coulter counter method; details: read-out: GI; how it was run: as §1
HCT-116 = assay: Growth inhibition of human HCT116 cells at 10 uM after 48 hrs by coulter counter method; details: HCT-116, 48 h, read-out: GI; how it was run: as §1
OVCAR-8 = assay: Growth inhibition of human OVCAR8 cells at 10 uM after 48 hrs by coulter counter method; details: OVCAR-8, 48 h, read-out: GI; how it was run: as §1
K562 = assay: Growth inhibition of human K562 cells at 10 uM after 48 hrs by coulter counter method; details: K562, 48 h, read-out: GI; how it was run: as §1
[1] = Growth inhibition of human Hs 578T cells at 10 uM after 48 hrs by coulter counter method; details: read-out: GI; how it was run: as §1
UO-31 = assay: Growth inhibition of human UO31 cells at 10 uM after 48 hrs by coulter counter method; details: UO-31, 48 h, read-out: GI; how it was run: as §1
OVCAR-4 = assay: Growth inhibition of human OVCAR4 cells at 10 uM after 48 hrs by coulter counter method; details: OVCAR-4, 48 h, read-out: GI; how it was run: as §1
A549 = assay: Growth inhibition of human A549 cells at 10 uM after 48 hrs by coulter counter method; details: A549, 48 h, read-out: GI; how it was run: as §1
PC-3 = assay: Growth inhibition of human PC3 cells at 10 uM after 48 hrs by coulter counter method; details: PC-3, 48 h, read-out: GI; how it was run: as §1
786-0 = assay: Growth inhibition of human 786-0 cells at 10 uM after 48 hrs by coulter counter method; details: 786-0, 48 h, read-out: GI; how it was run: as §1
HT-29 = assay: Growth inhibition of human HT-29 cells at 10 uM after 48 hrs by coulter counter method; details: HT-29, 48 h, read-out: GI; how it was run: as §1
SK-MEL-28 = assay: Growth inhibition of human SK-MEL-28 cells at 10 uM after 48 hrs by coulter counter method; details: SK-MEL-28, 48 h, read-out: GI; how it was run: as §1
SF-268 = assay: Growth inhibition of human SF268 cells at 10 uM after 48 hrs by coulter counter method; details: SF-268, 48 h, read-out: GI; how it was run: as §1
KM12 = assay: Growth inhibition of human KM12 cells at 10 uM after 48 hrs by coulter counter method; details: KM12, 48 h, read-out: GI; how it was run: as §1
BT-549 = assay: Growth inhibition of human BT549 cells at 10 uM after 48 hrs by coulter counter method; details: BT-549, 48 h, read-out: GI; how it was run: as §1
SK-MEL-2 = assay: Growth inhibition of human SK-MEL-2 cells at 10 uM after 48 hrs by coulter counter method; details: SK-MEL-2, 48 h, read-out: GI; how it was run: as §1
MDA-MB-231 = assay: Growth inhibition of human MDA-MB-231 cells at 10 uM after 48 hrs by coulter counter method; details: MDA-MB-231, 48 h, read-out: GI; how it was run: as §1
SN12C = assay: Growth inhibition of human SN12C cells at 10 uM after 48 hrs by coulter counter method; details: read-out: GI; how it was run: as §1
CAKI-1 = assay: Growth inhibition of human Caki1 cells at 10 uM after 48 hrs by coulter counter method; details: CAKI-1, 48 h, read-out: GI; how it was run: as §1
U-251 = assay: Growth inhibition of human U251 cells at 10 uM after 48 hrs by coulter counter method; details: U-251, 48 h, read-out: GI; how it was run: as §1
IGROV-1 = assay: Growth inhibition of human IGROV1 cells at 10 uM after 48 hrs by coulter counter method; details: IGROV-1, 48 h, read-out: GI; how it was run: as §1
MOLT-4 = assay: Growth inhibition of human MOLT4 cells at 10 uM after 48 hrs by coulter counter method; details: MOLT-4, 48 h, read-out: GI; how it was run: as §1
SR = assay: Growth inhibition of human SR cells at 10 uM after 48 hrs by coulter counter method; details: read-out: GI; how it was run: as §1

Row | Structure (SMILES) | inhibition of growth at 10 µM (MDA-MB-468) [%] | inhibition of growth at 10 µM (M14) [%] | inhibition of growth at 10 µM (UACC-62) [%] | inhibition of growth at 10 µM (NCI-H522) [%] | inhibition of growth at 10 µM (SF-539) [%] | inhibition of growth at 10 µM (NCI-H23) [%] | inhibition of growth at 10 µM (HOP-92) [%] | inhibition of growth at 10 µM (MCF7) [%] | inhibition of growth at 10 µM (SNB-75) [%] | inhibition of growth at 10 µM (CCRF-CEM) [%] | inhibition of growth at 10 µM (HL-60(TB)) [%] | inhibition of growth at 10 µM (COLO 205) [%] | inhibition of growth at 10 µM (SK-OV-3) [%] | inhibition of growth at 10 µM (NCI-H226) [%] | inhibition of growth at 10 µM (T47D) [%] | inhibition of growth at 10 µM (HCT-116) [%] | inhibition of growth at 10 µM (OVCAR-8) [%] | inhibition of growth at 10 µM (K562) [%] | inhibition of growth at 10 µM [1] [%] | inhibition of growth at 10 µM (UO-31) [%] | further results
1 | CCn1c(-n2ccnc2)nc2ccccc2c1=O | 30 | 30 | 30 | 30 | 30 | 30 | 30 | 30 | 30 | 30 | 30 | 30 | 30 | 30 | 30 | 30 | 30 | 37.9 | 30 | 30 | inhibition of growth at 10 µM (OVCAR-4): 30%; inhibition of growth at 10 µM (A549): 30%; inhibition of growth at 10 µM (PC-3): 30%; inhibition of growth at 10 µM (786-0): 30%; inhibition of growth at 10 µM (HT-29): 30%; inhibition of growth at 10 µM (SK-MEL-28): 30%; inhibition of growth at 10 µM (SF-268): 30%; inhibition of growth at 10 µM (KM12): 30%; inhibition of growth at 10 µM (BT-549): 30%; inhibition of growth at 10 µM (SK-MEL-2): 30%; inhibition of growth at 10 µM (MDA-MB-231): 30%; inhibition of growth at 10 µM (SN12C): 30%; inhibition of growth at 10 µM (CAKI-1): 46.3%; inhibition of growth at 10 µM (U-251): 30%
2 | COc1ccc(-n2c(Nc3ccc(S(N)(=O)=O)cc3)nc3ccccc3c2=O)cc1 | 37.5 | 30 | 30 | 30 | 30 | 30 | 30 | 30 | 30 | 30 | 30 | 30 | 30 | 30 | 30 | 36.7 | 30 | 47.1 | 30 | 30 | inhibition of growth at 10 µM (IGROV-1): 30%; inhibition of growth at 10 µM (MOLT-4): 30%; inhibition of growth at 10 µM (SR): 30%; inhibition of growth at 10 µM (OVCAR-4): 30%; inhibition of growth at 10 µM (A549): 30%; inhibition of growth at 10 µM (PC-3): 30%; inhibition of growth at 10 µM (786-0): 30%; inhibition of growth at 10 µM (HT-29): 30%; inhibition of growth at 10 µM (SK-MEL-28): 30%; inhibition of growth at 10 µM (SF-268): 30%; inhibition of growth at 10 µM (KM12): 30%; inhibition of growth at 10 µM (BT-549): 30%; inhibition of growth at 10 µM (SK-MEL-2): 30%; inhibition of growth at 10 µM (MDA-MB-231): 30%; inhibition of growth at 10 µM (SN12C): 30%; inhibition of growth at 10 µM (CAKI-1): 30%; inhibition of growth at 10 µM (U-251): 30%
3 | O=C1Nc2ccc(C(=O)Nc3ccccn3)cc2C(c2ccc(Cl)cc2)N1 (stereo not given) | 30 | 30 | 30 | 30 | 30 | 30.4 | 30 | 39.2 | 30 | 30 | 30 | 30 | 30 | 30 | 44.9 | 39.8 | 30 | 30 | 30 | 41.8 | inhibition of growth at 10 µM (IGROV-1): 30%; inhibition of growth at 10 µM (MOLT-4): 33.9%; inhibition of growth at 10 µM (SR): 30%; inhibition of growth at 10 µM (OVCAR-4): 30%; inhibition of growth at 10 µM (A549): 30%; inhibition of growth at 10 µM (PC-3): 32.9%; inhibition of growth at 10 µM (786-0): 30%; inhibition of growth at 10 µM (HT-29): 37.4%; inhibition of growth at 10 µM (SK-MEL-28): 30%; inhibition of growth at 10 µM (SF-268): 30%; inhibition of growth at 10 µM (KM12): 30%; inhibition of growth at 10 µM (BT-549): 31.8%; inhibition of growth at 10 µM (SK-MEL-2): 30%; inhibition of growth at 10 µM (MDA-MB-231): 30%; inhibition of growth at 10 µM (SN12C): 30%; inhibition of growth at 10 µM (CAKI-1): 30%; inhibition of growth at 10 µM (U-251): 30%
4 | COc1ccc(C2NC(=O)Nc3ccc(C(=O)Nc4ccccn4)cc32)cc1 (stereo not given) | 30 | 30 | 30 | 30 | 30 | 30 | 30 | 30 | 30 | 30 | 30 | 30 | 30 | 30 | 37.6 | 30 | 30 | 30 | 30 | 34.3 | inhibition of growth at 10 µM (IGROV-1): 30%; inhibition of growth at 10 µM (MOLT-4): 30%; inhibition of growth at 10 µM (SR): 30%; inhibition of growth at 10 µM (OVCAR-4): 30%; inhibition of growth at 10 µM (A549): 30%; inhibition of growth at 10 µM (PC-3): 30%; inhibition of growth at 10 µM (786-0): 30%; inhibition of growth at 10 µM (HT-29): 30%; inhibition of growth at 10 µM (SK-MEL-28): 30%; inhibition of growth at 10 µM (SF-268): 30%; inhibition of growth at 10 µM (KM12): 30%; inhibition of growth at 10 µM (BT-549): 30%; inhibition of growth at 10 µM (SK-MEL-2): 30%; inhibition of growth at 10 µM (MDA-MB-231): 30%; inhibition of growth at 10 µM (SN12C): 30%; inhibition of growth at 10 µM (CAKI-1): 30%; inhibition of growth at 10 µM (U-251): 30%
